# Paper PMC8075810 (Cell Chemical Biology, 2021)
# Assays:
# [1] = test system: SCoV2; experiment: SCoV2 replication in hACE2-HeLa cells, NP western blot; format: cell-based, SARS-CoV2 (SZ02); conditions: 5 μM, 48 h
# [2] = Stability in mouse plasma; format: in vitro ADME
# [3] = test system: hACE2-HeLa cells; experiment: Cytotoxicity, CellTiter-Glo viability assay; format: cell-based, Human; conditions: 10 μM, 72 h
# In short: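 hACE2-HeLa cells grown in DMEM with 10% FBS and penicillin-streptomycin at 37°C, 5% CO2, and passaged before confluency. 2 x 10^3 cells/well were seeded in 384-well format and exposed to test compound at a range of concentrations for 72 h. Viability was read by CellTiter-Glo luminescence.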
# [4] = test system: SCoV2; conditions: hACE2-HeLa cells
# [5] = test system: 10 DUBs or DUB-like proteases, including USP14 and OTUB1; experiment: Inhibitor specificity assay; format: biochemical, Human; conditions: 19 at 10 μM, Ub-Rho substrate
# [6] = test system: NF-κB activation perturbed by SCoV2 PLpro; experiment: NF-κB activity luciferase-reporting assay; format: cell-based, Human
# [7] = test system: SCoV2; experiment: microbe, parasite or virus in culture; conditions: Severe acute respiratory syndrome coronavirus 2, read-out: IC50 (inhibition of SCoV2 replication)
# [8] = Metabolic stability in mouse liver microsomes; format: in vitro ADME
# In short: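 It was then split into 7 aliquots, each given NADPH (3 mM solution added) or PBS alone and incubated at 37°C. Samples were diluted 1:1 with water and analysed by LC-MS.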
smiles,measurement,setting,value
"C[C@H](c1cccc2ccccc12)N1CCC(C(=O)NCc2cccc(F)c2)CC1 [Inhibitor 11, (R)-N-(3-fluorobenzyl)-1-(1-(naphthalen-1-yl)ethyl)piperidine-4-carboxamide]",NP level in infected hACE2-HeLa cells,[1],strongest
"C[C@H](c1cccc2ccccc12)N1CCC(C(=O)NCc2cc(F)cc(NC(=O)N3CCN(C)CC3)c2)CC1 [Inhibitor 19, (R)-N-(3-fluoro-5-((1-(1-(naphthalen-1-yl)ethyl)piperidine-4-carboxamido)methyl)phenyl)-4-methylpiperazine-1-carboxamide]",half-life at 8.35 μM,[2],> 120 min
same,cytotoxicity (in words),[3],neither 17 nor 19 showed detectable cytotoxicity
same,therapeutic index (CC50/IC50),[4],over 55
same,inhibition of SCoV2 replication (in words),[4]; spike immunostaining,significantly inhibit SCoV2 replication even at 400 nM
same,inhibition of DUBs or DUB-like proteases,[5],none of these 10 proteases were significantly inhibited
same,recovery of NF-κB activation level,[6],significantly recover
same,IC50,[7],0.182 µM
same,half-life at 1 μM,[8],28 min
